Legend:
[1] = system: CHLA-136 cell line; assay: DIMSCAN in vitro cytotoxicity testing, CHLA-136; type: cell-based
Outline: (§1)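 Test compound incubated with cells of a 24-line pediatric cancer panel for 96 h at 0.1 nM to 1 μM, then assessed by DIMSCAN. Relative IC50 (rIC50) derived per line. Panel comparison value is the panel rIC50 divided by the rIC50 of each cell line.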

[2] = system: ALL-4 ALL B-precursor xenograft; assay: PPTP in vivo xenograft testing, ALL-4; set-up: species or system mice
[3] = system: TC-71 cell line; assay: DIMSCAN in vitro cytotoxicity testing, TC-71; type: cell-based
Outline: as §1

[4] = system: NB-1643 neuroblastoma xenograft; assay: PPTP in vivo xenograft testing, NB-1643; set-up: species or system mice
[5] = system: EW8 Ewing xenograft; assay: PPTP in vivo xenograft testing, EW8; set-up: species or system mice
[6] = system: ALL-7 ALL B-precursor xenograft; assay: PPTP in vivo xenograft testing, ALL-7; set-up: species or system mice
[7] = system: CHLA-9 cell line; assay: DIMSCAN in vitro cytotoxicity testing, CHLA-9; type: cell-based
Outline: as §1

[8] = system: NB-EBc1 cell line; assay: DIMSCAN in vitro cytotoxicity testing, NB-EBc1; type: cell-based
Outline: as §1

[9] = intravenous dose of 2 mg/kg; different mouse strain; cited from earlier work
[10] = system: Rh30R ALV rhabdomyosarcoma xenograft; assay: PPTP in vivo xenograft testing, Rh30R; set-up: species or system mice
[11] = system: BT-50 medulloblastoma xenograft; assay: PPTP in vivo xenograft testing, BT-50; set-up: species or system mice
[12] = system: Rh41 cell line; assay: DIMSCAN in vitro cytotoxicity testing, Rh41; type: cell-based
Outline: as §1

[13] = system: BT-28 medulloblastoma xenograft; assay: PPTP in vivo xenograft testing, BT-28; set-up: species or system mice; details: 1 mg/kg IP
[14] = 1.5 mg/kg IP Q4Dx3 repeated at Day 21
[15] = NB-1643, 1 mg/kg IP Q4Dx3 repeated at Day 21
[16] = 1 mg/kg IP Q4Dx3 repeated at Day 21

In the case of `C=C1C[C@@H]2CC[C@@]34C[C@H]5O[C@H]6[C@@H](O3)[C@H]3O[C@H](CC[C@@H]3O[C@H]6[C@H]5O4)CC(=O)C[C@@H]3[C@@H](OC)[C@@H](C[C@H](O)CN)O[C@H]3C[C@H]3O[C@@H](CC[C@@H]1O2)C[C@@H](C)C3=C` [Eribulin], the IC50 ([1]; 96 h, read-out: rIC50) is reported as 2370 pM, the “Panel rIC50/Line rIC50” value ([1]; CHLA-136) is reported as 0.11 and the Relative in/out% ([1]; CHLA-136) is reported as −65%. For the same compound, the “Ymin % (observed)” value ([1]; CHLA-136) was 9.96%, the EFS activity ([2]; 1.5 mg/kg IP) was “High (High activity requires: (a) an EFS T/C >2; (b) a significant difference in EFS distributions, and (c) a net reduction in median tumor volume for animals in the treated group at the end of treatment as compared to at treatment initiation)” and the Response activity ([2]; 1.5 mg/kg IP) was “High (A high level of activity is indicated by a score of 6 or more)”. The “EFS T/C” value [2, 14] was greater than 4.3, the “Median final RTV (CD45%)” value ([2]; CD45%, 1.5 mg/kg IP) was 0.0% and the “Panel rIC50/Line rIC50” value ([3]; TC-71) was 2.45. For the same compound, the Relative in/out% ([3]; TC-71) was −99%, the “Ymin % (observed)” value ([3]; TC-71) was 0.01% and the IC50 ([3]; TC-71, 96 h, read-out: rIC50) was 110 pM. For the same compound, the EFS activity ([4]; NB-1643, 1 mg/kg IP) was “High (High activity requires: (a) an EFS T/C >2; (b) a significant difference in EFS distributions, and (c) a net reduction in median tumor volume for animals in the treated group at the end of treatment as compared to at treatment initiation)”, the Response activity ([4]; NB-1643, 1 mg/kg IP) was “High (A high level of activity is indicated by a score of 6 or more)” and the T/C volume activity ([4]; NB-1643, 1 mg/kg IP) was “High (High activity = T/C ≤0.15)”. For the same compound, the “EFS T/C” value [4, 15] was greater than 4.7, the “Median final RTV (CD45%)” value [4, 15] was 0.6 and the “Tumor volume T/C” value ([4]; NB-1643, 1 mg/kg IP, Day 21 or earlier) was 0.01. For the same compound, the objective response ([4]; NB-1643 neuroblastoma xenograft) was “achieved an objective response”, the EFS activity ([5]; 1 mg/kg IP) was “High (High activity requires: (a) an EFS T/C >2; (b) a significant difference in EFS distributions, and (c) a net reduction in median tumor volume for animals in the treated group at the end of treatment as compared to at treatment initiation)” and the Response activity ([5]; 1 mg/kg IP) was “High (A high level of activity is indicated by a score of 6 or more)”. The T/C volume activity ([5]; 1 mg/kg IP) was “High (High activity = T/C ≤0.15)”, the “EFS T/C” value [5, 16] was greater than 3.1 and the “Median final RTV (CD45%)” value [5, 16] was 0.0. The “Tumor volume T/C” value ([5]; 1 mg/kg IP, Day 21 or earlier) was 0.00, the EFS activity ([6]; 1.5 mg/kg IP) was “Int (Intermediate activity = criteria (a) and (b) above, but not having a net reduction in median tumor volume for treated animals at the end of the study)” and the Response activity ([6]; 1.5 mg/kg IP) was “High (A high level of activity is indicated by a score of 6 or more)”. The “EFS T/C” value [6, 14] was greater than 4.4, the “Median final RTV (CD45%)” value ([6]; CD45%, 1.5 mg/kg IP) was 3.0% and the IC50 ([7]; 96 h, read-out: rIC50) was 160 pM. The “Panel rIC50/Line rIC50” value ([7]; CHLA-9) was 1.68, the Relative in/out% ([7]; CHLA-9) was −49% and the “Ymin % (observed)” value ([7]; CHLA-9) was 1.82%. The IC50 ([8]; 96 h, read-out: rIC50) was 14800 pM, the “Panel rIC50/Line rIC50” value ([8]; NB-EBc1) was 0.02 and the Relative in/out% ([8]; NB-EBc1) was −92%. The “Ymin % (observed)” value ([8]; NB-EBc1) was 1.76%, the AUC [9] was 1,132 ng hour/ml and the EFS activity ([10]; 1 mg/kg IP) was “High (High activity requires: (a) an EFS T/C >2; (b) a significant difference in EFS distributions, and (c) a net reduction in median tumor volume for animals in the treated group at the end of treatment as compared to at treatment initiation)”. The Response activity ([10]; 1 mg/kg IP) was “High (A high level of activity is indicated by a score of 6 or more)”, the T/C volume activity ([10]; 1 mg/kg IP) was “High (High activity = T/C ≤0.15)” and the “EFS T/C” value [10, 16] was greater than 4.3. The “Median final RTV (CD45%)” value [10, 16] was 0.0, the “Tumor volume T/C” value ([10]; 1 mg/kg IP, Day 21 or earlier) was 0.11 and the Response activity ([11]; 1 mg/kg IP) was “Low (low activity by a score of <2)”. For the same compound, the T/C volume activity ([11]; 1 mg/kg IP) was “Low (Low activity = T/C >0.45)”, the “EFS T/C” value [11, 16] was greater than 1.1 and the “Median final RTV (CD45%)” value [11, 16] was greater than 4. For the same compound, the “Tumor volume T/C” value ([11]; 1 mg/kg IP, Day 21 or earlier) was 0.78, the IC50 ([12]; Homo sapiens, Rh41, 96 h, read-out: rIC50) was 140 pM and the “Panel rIC50/Line rIC50” value ([12]; Rh41) was 2.00. For the same compound, the Relative in/out% ([12]; Rh41) was −70%, the “Ymin % (observed)” value ([12]; Rh41) was 6.63% and the EFS activity [13] was “High (High activity requires: (a) an EFS T/C >2; (b) a significant difference in EFS distributions, and (c) a net reduction in median tumor volume for animals in the treated group at the end of treatment as compared to at treatment initiation)”.
